# Screening data as filed in PubChem.
# Many of the other results were omitted from the sample, so hits are more common in it than they were.
# Calb biofilm kill – mixtures killing C. albicans biofilm | C. albicans biofilm persisters + clotrimazole, fluorescence viability; primary screen in compound mixtures of four per well | inhibition, % at 7.6 µM | 120,000 compounds, 0.02% hits | AID 1242;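 active = inhibition above 30.3% in the primary screen of four-compound pools, then above 30% when the compound was retested; inconclusive = passed the primary limit but could not be retested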;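 note: compounds exposed to preformed 24 h biofilms for 48 h; 0% = untreated biofilm control and 100% = clotrimazole plus chlorhexidine kill blank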
#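 Test system: C. albicans CAF4-2 wild-type biofilms; buffer or medium: RPMI/MOPS medium, pH 7.0; schedule: 24 h biofilm formation, then 48 h compound exposure, 37 °C; detection: Alamar Blue fluorescence; measure: percent inhibition of biofilm viability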
# ROMK mod – human ROMK K+ channel modulation, primary screen; P48048; B-score at 10 µM; 130,000 compounds, 2% hits; AID 1918; Tet-inducible ROMK, thallium flux fluorescence; actives lie on both sides;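 active = signal ratio slope over the read window, or its plate-corrected B-score, at least 3 SD from the plate mean, either direction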;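 note: B-score of the F/F0 ratio slope over 7 to 12 s after thallium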
# Target sequence (P48048 whole entry, looked up): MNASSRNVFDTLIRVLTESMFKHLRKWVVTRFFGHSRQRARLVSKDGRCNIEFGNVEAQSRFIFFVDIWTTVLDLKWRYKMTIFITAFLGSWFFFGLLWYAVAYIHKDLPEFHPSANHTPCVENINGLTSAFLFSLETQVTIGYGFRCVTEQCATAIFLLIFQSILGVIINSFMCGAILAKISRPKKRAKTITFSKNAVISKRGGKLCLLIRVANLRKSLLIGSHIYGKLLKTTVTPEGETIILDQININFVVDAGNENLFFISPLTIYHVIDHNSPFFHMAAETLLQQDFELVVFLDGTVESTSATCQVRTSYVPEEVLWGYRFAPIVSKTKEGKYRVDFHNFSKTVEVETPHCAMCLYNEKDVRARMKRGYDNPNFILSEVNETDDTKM
# ROMK retest – confirmation of human ROMK potassium channel modulators; shares compounds with ROMK mod; ROMK thallium flux, fluorescence ratio; stronger effect = lower value; normalized thallium flux (F/F0 slope) at 10 µM; 3,000 compounds, 54% hits; AID 1917;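 active = Flux at 10 µM at least 3 SD below or above vehicle control mean in one or both replicates; inconclusive = no clear call, values can overlap the other calls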
# Numbers without * were called inactive; ? = inconclusive; . = not tested or not shown.
SMILES,Calb biofilm kill,ROMK mod,ROMK retest
COc1cc(C(=S)N2CCCC2)ccc1OS(=O)(=O)c1ccc(NC(C)=O)cc1,10.6,0.63,.
Cc1cc(C)c(C(=O)/C=C/c2cccs2)c(=O)[nH]1,8.5,0.0408,.
O=P(CCCCCCCCCP(=O)(c1ccccc1)c1ccccc1)(c1ccccc1)c1ccccc1,.,-4.69*,.
COC(Cn1c2c(c3cc(C)ccc31)CCCC2NCc1ccccc1)OC (stereo unspecified),15.6,-3.88*,0.066*
COc1ccc(N2CCN(C(=S)NC(=O)c3cccs3)CC2)c([N+](=O)[O-])c1,7.9,3.45*,.
c1ccc2nc3c(cc2c1)CCCCCC3,.,0.0387,.
CCCCCCCn1c(=N)n(CC(=O)c2ccco2)c2ccccc21,.,-5.29*,0.0534*
Cc1ccc2c(c1)c1c3n2CCCN(Cc2ccccc2)C3CCC1 (stereo unspecified),.,0.507,.
COCCCNC(=S)Nc1cccc(SC)c1,1.2,-0.101,.
Cn1cccc1C(=O)OCc1cc(Cl)cc2c1OCOC2,.,-0.227,.
Cc1nc(C)c2c(=O)cc(-c3ccccc3)[nH]c2n1,.,1.22*,0.0915
Cc1ccc2nc(=O)c(NNc3ccccc3)cnc2c1,11.9,6.64*,0.111*
Cc1ccc(SCCC(=O)NCc2ccncc2)cc1,14.0,0.759,.
CCN(CC)c1ccc(C(=O)NC(=S)N2CCN(Cc3ccc4c(c3)OCO4)CC2)cc1,20.6,-3.33*,.
c1cncc(-c2nc(N3CCCCCC3)c3ccccc3n2)c1,.,-2.61,.
N#C/C(=C\C1=C(N2CCOCC2)C(=C\c2ccc(Cl)cc2)/CC1)C(=O)Nc1ccccc1F,8.4,-1.93,.
Cc1ccc2[nH]c3c(NCc4ccco4)ncnc3c2c1,.,-3.4*,0.0649*
Cc1nn(-c2ccccc2)c(Cl)c1/C=N/NC(=O)C1COc2ccccc2O1 (stereo unspecified),18.0,.,.
Cc1onc(-c2ccccc2Cl)c1C(=O)Nc1nnc(-c2cccc([N+](=O)[O-])c2)s1,.,.,0.0611*
COc1cc(C)c(Cl)c(C)c1S(=O)(=O)NC1CC(C)(C)NC(C)(C)C1,7.1,-2.63*,0.0534*
CCCCn1c(=N)n(CC(O)c2ccccc2)c2ccccc21 (stereo unspecified),0.3,-0.978,.
CC(=O)c1ccc(N2CCN(C(=O)c3cc4c(s3)CCCC4)CC2)cc1,-1.2,0.0913,.
O=C(CCSCCc1ccncc1)NCCCN1CCOCC1,.,0.464,.
CCN(CC)C(=O)CN(c1cc2c(cc1OC)oc1ccccc12)S(=O)(=O)c1ccccc1,.,-4.59*,.
Cc1cnnn1-c1ccc([N+](=O)[O-])cc1,20.5,-3.24*,0.0772
SMILES,Calb biofilm kill,ROMK mod,ROMK retest
COc1ccccc1/C=C/C(=O)OCCN1CCOCC1,16.8,-0.0138,.
S=C(NCCc1ccccc1)N1CCN(C(c2ccccc2)c2ccccc2)CC1,12.2,1.16,.
Cc1c(NC(=S)NC(C)(C)C)c(=O)n(-c2ccccc2)n1C,10.3,0.0142,.
COCc1ccc(CN2CCC(CO)(CC3CCCCO3)CC2)o1 (stereo unspecified),29.1,0.357,.
CCCn1c(=N)n(CC(=O)O)c2ccccc21,-3.0,-0.402,.
O=C(CSCc1ccccc1)N1CCN(Cc2ccc3c(c2)OCO3)CC1,6.5,-2.9*,.
CC(C)c1cc(C(=O)Nc2cccnc2)no1,.,-0.0479,.
COc1ccc(OCC(=O)N/N=C/c2ccsc2)cc1,5.9,.,.
O=C(O)c1ccc2c3c(cccc13)C(=O)N(c1ccccc1)C2=O,3.0,0.0744,.
Cc1cccc(S(=O)(=O)Nc2ccc(-c3nc4ccc(C)cc4s3)cc2)c1,3.0,.,0.0787
CC(C)C(=O)Nc1cccc(NC(=S)NC(=O)c2ccc(Cl)cc2)c1,.,0.461,.
CCOc1ccc2[nH]c(=O)c(CN(CCN3CCOCC3)Cc3nnnn3C(C)(C)CC)cc2c1,.,-1.66,.
CCOc1ccccc1CNCc1ccc(C(=O)O)cc1,9.1,0.187,.
CC(c1ccco1)N(C(=O)CSc1ccc(Br)cc1)c1ccccn1 (stereo unspecified),.,-4.1*,0.0585*
O=C(O)CCN(CCC(=O)O)c1nnc(SCc2ccccc2)s1,.,-0.0309,.
Nc1c(C(=O)O)sc2nc3c(cc12)CCCC3,3.4,1.05,.
CN(C)/C=C(/C(=O)c1ccc(Cl)cc1)S(=O)(=O)c1ccc(Cl)cc1,.,.,0.082
CCOc1ccc(NC(=O)C2CC(=O)OC2c2ccccc2)cc1 (stereo unspecified),15.4,-1.27,.
CC(=O)N1CCN(Cc2nc3cc(NC(=O)Nc4ccccc4)ccc3n2C)CC1,10.8,-0.422,.
COc1ccccc1N(CC(=O)N(c1ccccc1)C(C)C)S(=O)(=O)c1cccs1,12.8,-2.26,.
CCn1c(=S)[nH]c2c(c1=O)C(C)(C)Cc1ccccc1-2,9.2,4.05*,.
COc1cc(NC(=O)C2=C(N3CCOCC3)/C(=C\c3ccc(Br)cc3)CC2)cc(OC)c1OC,10.1,.,.
O=C(NC1CCCCC1)Sc1ccc(Cl)cc1,.,-4.71*,.
Cc1ccc(C#CC[N+]2(CC#Cc3ccc(C)cc3)CCCCC2)cc1,22.3,-5.15*,0.056*
O=C(Nc1ccc(F)cc1F)c1noc2c1CCC2,.,0.537,.
SMILES,Calb biofilm kill,ROMK mod,ROMK retest
O=C(Nc1ccccc1)Nc1ccc(Cl)c([N+](=O)[O-])c1,18.4,-1.17,.
CCn1ncc(/C=N\NC(=O)c2cc(-c3ccc(C)cc3C)nc3ccccc23)c1C,.,2.1,.
COC(=O)COc1ccc(NC(=O)Cn2nc(-c3ccccc3)c3ccccc3c2=O)cc1,10.5,.,.
CC(C)(C)C1(O)CC(C(F)(F)F)=NN1C(=O)CCc1ccccc1 (stereo unspecified),14.5,-0.165,.
O=C(OCC(=O)N1N=C(c2ccc(Cl)cc2)CC1c1ccco1)c1ccco1 (stereo unspecified),6.5,-0.00694,.
COc1ccc(N2CCN(C(=O)c3ccccc3)CC2)c([N+](=O)[O-])c1,4.7,0.958,.
CCC(C)c1ccc(NC(=S)NCCn2cc(Cl)cn2)cc1 (stereo unspecified),-0.7,-0.0621,.
CCc1cc(/C(Cc2csc(C)n2)=N/O)c(O)cc1O,.,-3.31*,0.0665*
Cc1nc2ccc([N+](=O)[O-])cc2[nH]1,-1.7,-0.0263,.
COc1ccc(F)cc1C(=O)C1CCCN(Cc2ccc3c(c2)OCCO3)C1 (stereo unspecified),15.2,-0.884,.
COc1cc(/C=C/C(=O)NC(C)(C)C)ccc1OCc1ccccc1,12.3,-0.454,.
C[C@@H]1C=C(C(=O)NC2CC2)O[C@H](OCc2ccc(CO)cc2)C1,14.7,.,.
O=C(Nc1cc(=O)[nH]c2ncnn12)c1ccccc1F,2.6,.,.
CCOC(=O)CSc1ncnc2c1nnn2-c1ccc(F)cc1,.,0.0401,.
CC(C)(C)NCC(O)COc1ccccc1C(=O)CCc1ccccc1 (stereo unspecified),.,-3.93*,0.0502*
